Experimental data: ChEMBL document CHEMBL1139583, “Design, synthesis and evaluation of racemic 1-(4-hydroxyphenyl)-2-[3-(substituted phenoxy)-2-hydroxy-1-propyl]amino-1-propanol hydrochlorides as novel uterine relaxants” (Bioorg Med Chem Lett, 2005)

Legend:
Assay type in all cases: functional
Rattus norvegicus [1] = organism: Rattus norvegicus; test: Inhibition of oxytocin induced contraction required for uterine relaxant activity in isolated rat uterus preparation
Rattus norvegicus [2] = organism: Rattus norvegicus; test: cAmp released in rat at 10 mg
How it was run: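 Oral dosing of virgin female Sprague–Dawley rats in oestrus. Rats killed 3 h later. Uterine strips weighed and homogenized in Tris–EDTA, then centrifuged at 12,000g. Supernatant TCA removed by ether extraction and pH set to 7.5. cAMP measured by [³H]cAMP competitive binding assay against 0–16 pmol standards, 2 h at 2–8 °C, charcoal separation, scintillation counting.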

Rattus norvegicus [3] = organism: Rattus norvegicus; test: Delayed onset of labour in rat by comparing with control at 10 mg
How it was run: (§1)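 Pregnant Sprague–Dawley rats, six per dose group, dosed orally at 10 and 15 mg/kg/day from gestation day 13 to 21. Reference agent given at 10 mg/kg/day p.o. Onset of labour compared with control.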

Rattus norvegicus [4] = organism: Rattus norvegicus; test: Delayed onset of labour in rat by comparing with control at 15 mg; how it was run: as §1

Row | SMILES | IC50 (Rattus norvegicus [1]) [µmol] | Activity (Rattus norvegicus [2]) [pmol] | Activity (Rattus norvegicus [3]) [h] | Activity (Rattus norvegicus [4]) [h]
1 | CC(=O)Nc1ccc(OCC(O)CNC(C)C(O)c2ccc(O)cc2)c(C(C)=O)c1.Cl (centres undefined) | 6.58 | 3.53 | 23.7 | 30.1
2 | CC(NCC(O)COc1ccc(CC(N)=O)cc1)C(O)c1ccc(O)cc1.Cl (centres undefined) | 6.32 | 3.56 | 24 | 31.7

Second part, led by results:

Row | IC50 (Rattus norvegicus [1]) [µmol] | SMILES | Activity (Rattus norvegicus [2]) [pmol] | Activity (Rattus norvegicus [3]) [h] | Activity (Rattus norvegicus [4]) [h]
3 | 6.07 | CC(=O)Nc1ccc(OCC(O)CNC(C)C(O)c2ccc(O)cc2)cc1.Cl (centres undefined) | 3.48 | 25 | 31.8
4 | 6.02 | COCCc1ccc(OCC(O)CNC(C)C(O)c2ccc(O)cc2)cc1.Cl (centres undefined) | 3.66 | 27.1 | 33.7
5 | 9.15 | CC(COc1ccccc1)NC(C)C(O)c1ccc(O)cc1.Cl (centres undefined) [ISOXSUPRINE HYDROCHLORIDE] | 5.03 | 31.6 | 
